# Source: PubChem
# JNK3 inh: JNK3 (human) kinase inhibition. purified JNK3 kinase activity, HTS. actives 0.61% (n = 60,000). inhibition, % at 8 µM; in the data active = inhibition above about 17%
# Target sequence (P53779 whole entry, looked up): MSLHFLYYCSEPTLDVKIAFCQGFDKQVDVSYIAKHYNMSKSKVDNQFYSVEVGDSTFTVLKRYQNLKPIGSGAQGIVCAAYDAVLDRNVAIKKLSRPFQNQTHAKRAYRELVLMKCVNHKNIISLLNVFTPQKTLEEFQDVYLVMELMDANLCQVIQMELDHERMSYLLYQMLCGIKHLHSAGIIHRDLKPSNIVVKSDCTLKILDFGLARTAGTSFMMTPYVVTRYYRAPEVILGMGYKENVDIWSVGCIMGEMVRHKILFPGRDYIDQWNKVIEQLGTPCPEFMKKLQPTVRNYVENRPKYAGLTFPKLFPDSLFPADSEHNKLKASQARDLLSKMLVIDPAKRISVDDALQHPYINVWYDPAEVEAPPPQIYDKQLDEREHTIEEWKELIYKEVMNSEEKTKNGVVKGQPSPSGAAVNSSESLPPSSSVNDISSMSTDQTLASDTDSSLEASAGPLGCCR
# BAP1 inh: human BAP1 deubiquitinase inhibition. Q92560. recombinant BAP1, Ub-AMC hydrolysis fluorescence kinetic; active compounds read low. calls only at 20 µM. actives 0.48% (n = 72,000). AID 436;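 active = activity remaining at or below 50% of control, provided the compound also passes the data quality filters; inactive = the rest, including low values that fail the filters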
# Her2 expr inh: Her2 kinase expression inhibition; P04626; SKBR-3 HER2 protein level, AlphaScreen, 18-24 h; active compounds read low; HER2 level % of control, % at 10 µM; actives 0.69% (n = 65,000);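 active = HER2 level under 5% of the carrier-only control; inconclusive = no clear call, values can overlap the other calls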;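 also: lower value means stronger loss of Her2 protein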
# HEK293 NFkB inh: inhibitors of the PMA/ionomycin-induced NF-kB reporter in HEK293 cells; HEK-293 NF-kB luciferase reporter, luminescence; inhibition, % at 3 µM; actives 0.21% (n = 62,000);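 active = inhibition above the mean of all tested compounds plus 3 SD, cut at about 40% in these data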
#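 Reagent: PMA plus ionomycin mix as NF-kB-activating stimulus. Assay system: NF-kB luciferase reporter HEK-293 cells. Technique: luminescence from luciferase substrate reagent. Incubation: 1 h compound pre-incubation, 16 h PMA/ionomycin at 37 °C. Benchmarks: DMSO only as uninhibited control, 10 µM reference inhibitor as full inhibition. Repeats: tested once.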
# M1 antag: antagonists of rat M1 muscarinic receptor; P08482; B-score at 10 µM; CHO-M1 cells, Fluo-4 calcium, ACh EC80 antagonist mode; active compounds read low; actives 3.4% (n = 64,000);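 active = calcium fluorescence response, raw or row-and-column corrected B-score, differing from the plate sample mean either way at a set confidence level, mostly lower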
# M1 agonist: M1 muscarinic receptor agonism | CHO-M1 cells, Fluo-4 calcium fluorescence, agonist mode; active compounds read high | B-score at 10 µM | actives 3% (n = 64,000) | AID 626;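 active = fluorescence rise, raw or as B-score row- and column-corrected plate score, outside the 99.7% band of its plate's samples, either direction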
# BAP1 inh confirm: BAP1 (human) enzyme inhibition, confirmed; shares compounds with BAP1 inh; purified BAP1, Ub-ethyl ester hydrolysis, HPLC; active compounds read low; % of control activity, % at 20 µM; actives 8% (n = 310); AID 753;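 active = percent of control activity at or below 60%; inconclusive = HPLC trace unusable from injection failure or solvent front hiding peaks; inactive = the rest, plus ubiquitin peak ratio over a set limit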
# A number is an active result; n = inactive; u = inconclusive; x = not tested or not shown; + = active, no number. Most compounds without a hit are left out; they make up all but 6.6% or so of the library.
SMILES,JNK3 inh,BAP1 inh,Her2 expr inh,HEK293 NFkB inh,M1 antag,M1 agonist,BAP1 inh confirm
COc1ccccc1-c1c(C)nn2c(N3CCN(c4ccccc4OC)CC3)cc(C)nc12,n,+,n,n,n,n,n
O=C1[C@H]2[C@@H](C(=O)N1c1cc(Cl)cc(Cl)c1)[C@]1(C(=O)Nc3ccccc31)N1CCC[C@@H]21,n,+,n,n,n,n,n
c1ccc(-n2cnnc2SCc2nc3ccccc3s2)cc1,n,+,n,n,n,n,n
CCn1c2ccccc2c2nnc(SCC(=O)N(c3ccccc3)c3ccccc3)nc21,x,n,x,x,x,x,x
O=C(O)c1cccc(S(=O)(=O)Nc2ccc(F)cc2)c1,x,n,x,x,x,x,x
N#Cc1nc(-c2ccccc2F)oc1NCCN1CCOCC1,n,+,n,n,n,n,n
Cc1cccc(OCC(=O)Nc2ccc(N3CCN(S(C)(=O)=O)CC3)cc2)c1C,n,+,n,n,n,n,n
COc1cc(C(=O)Nc2cccc(NC(=O)c3cccc(Cl)c3)c2)cc(OC)c1OC,x,n,x,x,x,x,x
CCCCOc1ccccc1NC(=O)Cn1c(-c2nonc2N)nc2ccccc21,n,+,n,n,n,n,n
O=C(CCN1CCN(CCO)CC1)Nc1ccc(OCc2ccccc2)cc1,n,n,n,n,n,n,x
CCCCCCn1c(-c2ccco2)nc2oc3cc(OC)ccc3c(=O)c2c1=O,n,+,n,n,n,n,n
O=C(O)c1ccc(NC(=O)c2ccccc2)cc1,x,n,x,x,x,x,x
Cc1ccc(NC(=O)c2ccc(C)c(C)c2)cc1,x,n,x,x,x,x,x
O=C(CSc1nnc(-c2cc3ccccc3cc2O)n1Cc1ccco1)c1ccc(F)cc1,n,+,n,n,n,n,n
O=C(CCSc1nnc2scc(-c3ccccc3)n12)Nc1nc(-c2ccccc2)ns1,n,+,n,n,n,n,n
COc1ccccc1S(=O)Cc1ccc(C(=O)NC2CCCC2)o1 (configuration not stated),n,n,n,n,n,n,x
Cc1ccc(CN2C(=O)C(C)(C)Nc3ccccc32)c(C)c1,x,n,x,x,x,x,x
COc1ccc2cc3cc(C(=O)N4CCN(Cc5ccc6c(c5)OCO6)CC4)oc3nc2c1,n,x,n,n,n,n,x
COc1ccc(-n2c(SCC(=O)Nc3ccc4c(c3)OCO4)nc3c(c2=O)SCC3)cc1,n,+,n,n,n,n,n
CC(C)=CCC/C(C)=C/CC/C(C)=N/O,n,n,n,n,n,n,x
O=S(=O)(c1ccc2c(c1)oc1ccccc12)N1CCOCC1,n,+,n,n,n,n,n
COc1ccccc1Nc1nc(N)nc(CN2CCN(c3ccccc3F)CC2)n1,n,n,n,n,n,n,x
C=CCn1c(SCCCCCC)nc(O)cc1=O,n,+,n,n,n,n,n
O=C(CSc1nc2c(c(=O)n1-c1ccc(Cl)cc1)SCC2)Nc1ccc2c(c1)OCCO2,n,+,n,n,n,n,49
COC(=O)c1ccccc1NC(=O)c1ccc([N+](=O)[O-])o1,x,n,x,x,x,x,x
SMILES,JNK3 inh,BAP1 inh,Her2 expr inh,HEK293 NFkB inh,M1 antag,M1 agonist,BAP1 inh confirm
CCc1nc(N2CCCC(C)C2)c2oc3ccccc3c2n1 (configuration not stated),n,+,n,n,n,n,n
CCOC(=O)N1CCN(C(=O)Cc2ccc(-n3c(=O)[nH]c4ccccc4c3=O)cc2)CC1,n,n,n,n,n,n,x
CCc1ccc(N/C(SCc2cccc(F)c2)=C(/C#N)C(=O)NCc2ccco2)cc1,x,+,n,n,n,n,n
Cc1nc(-c2c(C)oc3cc(O)cc(C)c3c2=O)cs1,x,n,x,x,x,x,x
CSc1nc2c(cnn2-c2ccc(C)c(C)c2)c(=O)[nH]1,n,+,n,n,n,n,u
Cc1cc(NC(=O)CCS(=O)(=O)c2nc(-c3ccccc3)cc(C(F)(F)F)n2)no1,n,n,x,n,x,x,x
CN(C)c1ccc(-c2nn3c(-c4ccc(Cl)cc4Cl)nnc3s2)cc1,n,+,n,n,n,n,n
